Assay results pooled from the literature.
Target: Serine/threonine-protein kinase TAO3 (TAOK3, Homo sapiens, UniProt Q9H2K8)
Sequence (Q9H2K8 1-898, as in one of the studies): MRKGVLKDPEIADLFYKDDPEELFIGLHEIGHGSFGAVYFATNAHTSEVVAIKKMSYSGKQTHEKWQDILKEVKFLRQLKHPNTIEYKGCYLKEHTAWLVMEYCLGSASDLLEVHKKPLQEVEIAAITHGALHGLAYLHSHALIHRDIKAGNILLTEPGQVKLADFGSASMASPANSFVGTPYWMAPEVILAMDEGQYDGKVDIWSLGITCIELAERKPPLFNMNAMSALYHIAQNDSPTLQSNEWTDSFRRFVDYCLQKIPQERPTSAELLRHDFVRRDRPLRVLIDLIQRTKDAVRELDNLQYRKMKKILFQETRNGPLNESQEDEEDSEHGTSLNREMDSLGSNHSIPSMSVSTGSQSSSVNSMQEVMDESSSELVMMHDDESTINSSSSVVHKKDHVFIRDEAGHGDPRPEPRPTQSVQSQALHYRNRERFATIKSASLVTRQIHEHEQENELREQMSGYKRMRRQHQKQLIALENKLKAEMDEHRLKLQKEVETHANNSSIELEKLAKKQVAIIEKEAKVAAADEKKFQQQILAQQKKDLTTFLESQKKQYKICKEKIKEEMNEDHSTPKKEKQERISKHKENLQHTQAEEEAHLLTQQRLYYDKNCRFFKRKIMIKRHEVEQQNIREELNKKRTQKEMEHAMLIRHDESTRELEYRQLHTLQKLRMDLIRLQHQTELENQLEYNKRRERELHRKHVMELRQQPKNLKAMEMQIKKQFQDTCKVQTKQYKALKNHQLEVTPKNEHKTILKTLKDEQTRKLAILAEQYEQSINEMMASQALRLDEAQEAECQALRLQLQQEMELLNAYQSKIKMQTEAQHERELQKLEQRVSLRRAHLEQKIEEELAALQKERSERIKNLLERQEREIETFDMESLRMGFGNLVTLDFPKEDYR

SMILES | observed | method | tested at | remaining binding [%]
Nc1ncc2c(n1)-c1c([nH]c3ccc(C#CC4CC4)cc13)CCCC2 | binding | competition with immobilised ligand | 1 µM | 89
COc1ccnn2ncc(-c3ccnc(N(C)C)n3)c12 | binding | – | 1 µM | 82
Cc1cc(NC(=O)c2cccc(S(F)(F)(F)(F)F)c2)cc(-n2ccn3nc(-c4cccnc4)cc23)c1 | cell-free assay | competition with immobilised ligand | 1 µM | 100
COc1ncc2cc3ccccc3nc2c1C#N | cell-free assay | competition with immobilised ligand | 5 µM | 100
C[C@@H]1CCN(c2nccc(-c3cnn4ncccc34)n2)C1 | binding | – | 1 µM | 90
O=C1CCc2cc(Nc3cc(OC4CCOCC4)c([N+](=O)[O-])cc3Cl)ccc2N1 | cell-free assay | competition with immobilised ligand | 1 µM | 81
COc1cnc(Nc2cccc(S(N)(=O)=O)c2)nc1N1CCN(c2ccccc2)C(=O)C1 | binding | competition with immobilised ligand | 1 µM | 93
F[C@@H]1CCN(c2nccc(-c3cnn4ncccc34)n2)C1 | binding | – | 1 µM | 55
O=C(NCCCN1CCOCC1)c1ccc(Nc2ncc(Cl)c(-c3ccc(Cl)s3)n2)cc1 | binding | competition with immobilised ligand | 1 µM | 49
C=CC(=O)N1CCC(C(=O)NCC(=O)N2CCN(c3nc(-c4cnc(N)nc4C(F)F)nc(N4CCOCC4)n3)CC2)CC1 | binding | competition with immobilised ligand | 1 µM | 77
CN(C)c1ncc(F)c(-c2cnn3ncccc23)n1 | binding | – | 1 µM | 78
Cn1nc(C(F)(F)F)cc1-c1cnc(N2CCc3cc(S(=O)(=O)Nc4c(F)cc(Cl)cc4F)cc(N4CCCC4=O)c32)nc1 | cell-free assay | competition with immobilised ligand | 1 µM | 93
CN(CCCC(F)(F)F)c1nccc(-c2cnn3ncccc23)n1 | binding | – | 1 µM | 61
CCC(=O)N[C@H]1CC[C@@H](C(=O)N(C)c2ccc(-c3nc4ccccc4o3)cc2)C1 | cell-free assay | competition with immobilised ligand | 1 µM | 70
CN(c1nccc(-c2cnn3ncccc23)n1)C1CC1 | binding | – | 1 µM | 54
O=C(c1ccc(Nc2nccc(-c3cc4ccccc4s3)n2)cc1)N1CCC(N2CCCC2)CC1 | binding | competition with immobilised ligand | 1 µM | 100
CNCc1ccccc1-c1csc([C@@H](C)Nc2nc(C)nc3cc(OC)c(OC)cc23)c1 | cell-free assay | competition with immobilised ligand | 1 µM | 83
N[C@H]1CCN(c2nccc(-c3cnn4ncccc34)n2)C1 | binding | – | 1 µM | 100
CN1CCN(c2cnc3c(C4CCN(C(=O)c5ccc(OC(F)(F)F)cc5N)CC4)ncnc3c2)CC1 | cell-free assay | competition with immobilised ligand | 1 µM | 100
O=C(NCC1CCOCC1)c1n[nH]cc1NC(=O)c1c(F)cccc1F | binding | competition with immobilised ligand | 1 µM | 45
CS(=O)(=O)c1cc(C2(NC(=O)c3cncc4c3cnn4-c3ccc(F)cc3)CC2)ccn1 | cell-free assay | competition with immobilised ligand | 1 µM | 97
O=C(NCCCN1CCOCC1)c1ccc(Nc2nccc(-c3cc4ccccc4s3)n2)cc1 | binding | competition with immobilised ligand | 1 µM | 82
